Measurements pooled from the literature.
Compare with care: the assays were run in different laboratories.
Target: Aurora kinase A (AURKA, Homo sapiens, UniProt O14965)
Residues used in one study (O14965 1-403): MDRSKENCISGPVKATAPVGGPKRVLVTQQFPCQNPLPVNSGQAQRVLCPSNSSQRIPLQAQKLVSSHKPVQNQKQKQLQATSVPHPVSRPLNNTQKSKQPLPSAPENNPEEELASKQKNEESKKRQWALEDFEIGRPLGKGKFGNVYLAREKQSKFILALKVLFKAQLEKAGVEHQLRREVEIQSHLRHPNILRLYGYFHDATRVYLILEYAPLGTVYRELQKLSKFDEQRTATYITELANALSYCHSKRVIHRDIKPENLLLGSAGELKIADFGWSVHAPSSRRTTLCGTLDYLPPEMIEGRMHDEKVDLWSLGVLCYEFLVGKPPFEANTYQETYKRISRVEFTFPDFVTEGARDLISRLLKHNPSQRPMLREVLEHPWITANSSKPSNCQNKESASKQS

| SMILES | test | conditions | measurement | result |
| --- | --- | --- | --- | --- |
| CC(=O)ON=C1C=CC(=C(C#N)c2ccccc2)C=C1 | enzyme activity, inhibitor, ADP detection | 20 µM | activity vs control | 66% |
| N#Cc1ccc(NC(=O)Nc2ccccc2)cc1 | cell-free assay, competition with immobilised ligand | 25 µM | remaining binding | 80% |
| CN1CCN(C(=O)c2ccc(NC(=O)Nc3ccc(N(C)c4ccnc(Nc5ccc(CS(C)(=O)=O)cc5)n4)cc3)cc2)CC1 | binding, competition with immobilised ligand | 1 µM | remaining binding | 0% |
| C#Cc1cc(-c2cc(Nc3nc(N[C@@H](C)c4ccc(F)cn4)ncc3Cl)n[nH]2)ccc1C=O | enzyme activity, inhibitor | 0.2 µM | inhibition | 82% |
| C=CC(=O)N1CCC([C@@H]2CCNc3c(C(N)=O)c(-c4ccc(Oc5ccccc5)cc4)nn32)CC1 | enzyme activity, inhibitor | 1 µM | inhibition | 1% |
| CCCCC(=O)Nc1ccc(-c2ccc3ncn(CCC)c(=O)c3c2)cn1 | binding, competition with immobilised ligand | 0.5 µM | remaining binding | 100% |
| COc1ccc2oc(-c3ccc4nc(N)oc4c3)c/c(=N\c3ccccc3NC(=O)CCN)c2c1 | binding | 1 µM | remaining binding | 98% |
| C=CC(=O)N1CCC[C@@H](n2nc(-c3ccc(Oc4ccccc4)cc3)c3c(N)ncnc32)C1 | enzyme activity, inhibitor | 1 µM | inhibition | 5% |
| C[C@H]1CC[C@H](n2c3cnccc3c3cnc(Nc4ccc5c(n4)CCN(C(=O)CO)C5)nc32)CC1 | cell-free assay, competition with immobilised ligand | 1 µM | remaining binding | 100% |
| C1=C/COCc2cc(ccc2OCCN2CCCC2)Nc2nccc(n2)-c2cccc(c2)COC/1 | binding | 0.1 µM | remaining binding | 81% |
